Results reported in ChEMBL document CHEMBL2176987, “Property-based optimization of hydroxamate-based γ-lactam HDAC inhibitors to improve their metabolic stability and pharmacokinetic profiles” (J Med Chem, 2012).
pIC50: −log10 of the molar value.

What was measured:
[1] = Lipophilicity, log D of the compound; format: physicochemical; conditions: octanol/water
HCT-15 = assay: Cytotoxicity against human HCT15 cells assessed as growth inhibition by SRB assay; format: functional
MDA-MB-231 = assay: Cytotoxicity against human MDA-MB-231 cells assessed as growth inhibition by SRB assay; format: functional
[2] = Inhibition of HDAC by fluorescence assay
PC-3 = assay: Cytotoxicity against human PC3 cells assessed as growth inhibition by SRB assay; format: functional, cell-based
ACHN = assay: Cytotoxicity against human ACHN cells assessed as growth inhibition by SRB assay; format: functional
NUGC-3 = assay: Cytotoxicity against human NUGC3 cells assessed as growth inhibition by SRB assay; format: functional
NCI-H23 = assay: Cytotoxicity against human NCI-H23 cells assessed as growth inhibition by SRB assay; format: functional
[3] = Oral bioavailability in Balb/c mouse at 30 mg/kg; format: ADME, organism-based; conditions: in vivo
Procedure, shortened: (§1)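 Balb/c mice dosed iv at 10 mg/kg or orally (20 or 30 mg/kg). Plasma concentration–time profiles averaged over three animals per time point. Parameters come from noncompartmental analysis. Oral AUC runs 0–5 h and iv AUC runs 0 to infinity.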

[4] = Passive permeability of the compound by PAMPA; format: ADME; conditions: read-out: permeability
Procedure, shortened: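 PAMPA passive diffusion with compound at a final concentration of 200 μM. Effective permeability Pe (nm/s) and membrane retention R (%) reported. Ranitidine and metoprolol served as controls.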

[5] = AUC (0 to infinity) in Balb/c mouse at 10 mg/kg, iv; format: ADME, organism-based; set-up: time infinity, dose 10 mg/kg, route intravenous; conditions: plasma; procedure, shortened: as §1
[6] = Metabolic stability in ICR mouse liver microsomes at 1 uM measured at 30 min in absence of NADPH; format: ADME, Microsome; conditions: read-out: Stability
Procedure, shortened: (§2)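 Test compound at 1 μM incubated with female ICR mouse liver microsomes (0.5 mg protein/mL) for 30 min at 37 °C, with or without NADPH. Result reported as % parent remaining at 30 min.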

[7] = Half life in Balb/c mouse at 10 mg/kg, iv; format: ADME, organism-based; set-up: dose 10 mg/kg, route intravenous; conditions: in vivo; procedure, shortened: as §1
[8] = Half life in Balb/c mouse at 30 mg/kg, po; format: ADME, organism-based; set-up: dose 30 mg/kg, route oral; conditions: in vivo; procedure, shortened: as §1
[9] = Tmax in Balb/c mouse at 30 mg/kg, po; format: ADME, organism-based; set-up: dose 30 mg/kg, route oral; conditions: in vivo; procedure, shortened: as §1
[10] = Clearance in Balb/c mouse at 10 mg/kg, iv; format: ADME, organism-based; set-up: dose 10 mg/kg, route intravenous; conditions: in vivo; procedure, shortened: as §1
[11] = Volume of distribution at steady state in Balb/c mouse at 10 mg/kg, iv; format: ADME, organism-based; set-up: dose 10 mg/kg, route intravenous; conditions: in vivo, read-out: Vdss; procedure, shortened: as §1
[12] = Metabolic stability in ICR mouse liver microsomes at 1 uM measured at 30 min in presence of NADPH; format: ADME, Microsome; conditions: read-out: Stability; procedure, shortened: as §2
[13] = Cmax in Balb/c mouse at 30 mg/kg, po; format: ADME, organism-based; set-up: dose 30 mg/kg, route oral; conditions: in vivo; procedure, shortened: as §1
[14] = AUC (0 to 5 hrs) in Balb/c mouse at 30 mg/kg, po; format: ADME, organism-based; set-up: dose 30 mg/kg, route oral; conditions: plasma; procedure, shortened: as §1
[15] = AUC (0 to 5 hrs) in Balb/c mouse at 20 mg/kg, po; format: ADME, organism-based; set-up: dose 20 mg/kg, route oral; conditions: plasma; procedure, shortened: as §1
[16] = Cmax in Balb/c mouse at 20 mg/kg, po; format: ADME, organism-based; set-up: dose 20 mg/kg, route oral; conditions: in vivo; procedure, shortened: as §1
[17] = Oral bioavailability in Balb/c mouse at 20 mg/kg; format: ADME, organism-based; conditions: in vivo; procedure, shortened: as §1
[18] = Tmax in Balb/c mouse at 20 mg/kg, po; format: ADME, organism-based; set-up: dose 20 mg/kg, route oral; conditions: in vivo; procedure, shortened: as §1
[19] = Half life in Balb/c mouse at 20 mg/kg, po; format: ADME, organism-based; set-up: dose 20 mg/kg, route oral; conditions: in vivo; procedure, shortened: as §1
[20] = Apparent permeability across apical to basolateral side in human Caco2 cells at 100 uM; format: ADME, cell-based; conditions: Caco-2

Structure (SMILES) | logD [1] | GI50 (HCT-15) [µM] | GI50 (MDA-MB-231) [µM] | pIC50 [2] | GI50 (PC-3) [µM] | GI50 (ACHN) [µM] | GI50 (NUGC-3) [µM] | GI50 (NCI-H23) [µM] | Papp [4] [×10⁻⁶ cm/s] | remaining at 0.5 h, 1 µM [6] [%] | remaining at 0.5 h, 1 µM [12] [%] | also measured
N#Cc1cccc(CN2CC=C(CCC(=O)NO)C2=O)c1 | 0.236 | > 10 | 3.6 | 6.80 | 7.92 | 7.75 | 4.12 | 4.08 |  |  |  | 
O=C(CCC1=CCN(Cc2ccc(Br)cc2)C1=O)NO | 1.26 |  |  |  |  |  |  |  | 1.02 | 100 | 84 | bioavailability [3]: 44.6%; AUC(0-inf) [5]: 2330 ng·h/mL; half-life [7]: 2.8 h; half-life [8]: 3.1 h; Tmax [9]: 0.15 h; clearance [10]: 71.7 mL/min/kg; Vd [11]: 4.1 L/kg; Cmax [13]: 2710 ng/mL; AUC(0-t) at 4 h [14]: 3110 ng·h/mL
O=C(CCC1=CCN(CCc2ccc([N+](=O)[O-])cc2)C1=O)NO | 0.594 | > 10 | 4.97 | 5.83 | > 10 | 8.96 | > 10 | 7.8 |  |  |  | 
CC(C)(C)c1ccc(CN2CC=C(CCC(=O)NO)C2=O)cc1 | 2.1 | 0.57 | 0.69 | 7.00 | 1.83 | 0.86 | 0.72 | 0.42 | 2.19 | 79 | 58.2 | AUC(0-t) at 4 h [15]: 739 ng·h/mL; AUC(0-inf) [5]: 3440 ng·h/mL; Cmax [16]: 462 ng/mL; half-life [7]: 7.8 h; clearance [10]: 48.3 mL/min/kg; Vd [11]: 1.6 L/kg; bioavailability [17]: 10.7%; Tmax [18]: 0.25 h; half-life [19]: 13.6 h
CC(C)(C)c1ccc(CCCN2CC=C(CCC(=O)NO)C2=O)cc1 | 2.7 |  |  |  |  |  |  |  | 1.5 | 57.6 | 35.3 | 
O=C(CCC1=CCN(CCCCc2ccc(Cl)cc2)C1=O)NO | 2.17 |  |  |  |  |  |  |  | 0.494 | 34.6 | 24.9 | 
O=C(CCC1=CCN(CCc2cccc([N+](=O)[O-])c2)C1=O)NO | 0.633 | > 10 | 3.18 | 5.97 | 8.69 | 5.7 | 6.57 | 4.39 |  |  |  | 
CC(C)(C)c1ccc(CCN2CC=C(CCC(=O)NO)C2=O)cc1 | 2.25 |  |  |  |  |  |  |  | 6.53 | 51 | 38.1 | 
N#Cc1ccc(CN2CC=C(CCC(=O)NO)C2=O)cc1 | 0.197 | > 10 | 5.38 | 6.82 | > 10 | > 10 | > 10 | 2.32 |  |  |  | 
O=C(CCC1=CCN(Cc2ccc(F)cc2)C1=O)NO | 0.571 | 4.07 | 1.94 | 7.22 | 5.31 | 5.99 | 6.06 | 4.67 | 1.93 | 91.4 | 87.7 | bioavailability [3]: 30.6%; AUC(0-inf) [5]: 1280 ng·h/mL; half-life [7]: 2.6 h; half-life [8]: 1.1 h; Tmax [9]: 0.25 h; clearance [10]: 130 mL/min/kg; Vd [11]: 1.8 L/kg; Cmax [13]: 2300 ng/mL; AUC(0-t) at 4 h [14]: 1180 ng·h/mL; Papp A→B at 100 µM [20]: 7.8 ×10⁻⁶ cm/s
O=C(CCC1=CCN(Cc2cc(C(F)(F)F)cc(C(F)(F)F)c2)C1=O)NO | 2.4 |  |  |  |  |  |  |  | 2.83 | 40.5 | 35.7 | 
